Data from ChEMBL document CHEMBL1125672, “2-acetylpyridine thiosemicarbazones. 13. Derivatives with antifilarial activity” (1991).

Key:
Acanthocheilonema viteae = experiment: anti-filarial Activity was measured against Acanthocheilonema viteae in jirds at 12.5 mg/kg/day(5 days) dose; assay type: functional
Summary of the method: (§1)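 Jirds with established B. pahangi or A. viteae infections were given drug once daily for 5 days by subcutaneous injection, at the maximum tolerated dose and, where supply allowed, graded lower doses. Tolerance was first checked in noninfected jirds with a single 200 mg/kg oral or subcutaneous dose, watching 72 h for excessive weight loss or death. Macrofilarial suppression was the read-out.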

Brugia pahangi [1] = experiment: anti-filarial Activity was measured against Brugia pahangi in jirds at 12.5 mg/kg/day(5 days) dose; assay type: functional; summary of the method: as §1
Brugia pahangi [2] = experiment: anti-filarial Activity was measured against Brugia pahangi in jirds at 25 mg/kg/day(5 days) dose; assay type: functional; summary of the method: as §1
Onchocerca gutturosa [3] = experiment: Colorimetric quantification of male Onchocerca gutturosa viability, expressed as % inhibition of formazan formation at 5*10e-5 M conc. by using tetrazolium Dye MTT assay; assay type: functional
Summary of the method: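 Single intact male O. gutturosa, cultured with LLCMK2 feeder cells in MEM + 10% heat-inactivated FCS (5% CO2), drug added from DMSO (≤0.016% DMSO in controls). MTT read after 168 h: worm in 0.5 mg/mL MTT, 30 min at 36.5 °C, formazan solubilized in DMSO 1 h at room temperature, absorbance 490 nm vs DMSO blank.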

Onchocerca gutturosa [4] = experiment: Mean motility score for treated Onchocerca gutturosa involving LLCMK2 feeder cells at a concentration of 5*10e-5 M at 1 h; assay type: functional
Summary of the method: (§2)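 Single male O. gutturosa worms (obtained following abattoir slaughter) per well in Eagle's MEM with 10% heat-inactivated fetal calf serum, penicillin, streptomycin, amphotericin B and bicarbonate, over LLCMK2 feeder cells, 5% CO2 in air. Drug dissolved in DMSO; controls received matched DMSO ≤0.016%. Motility scored 0 (immotile) to 10 (maximum control activity) every 30 min to 4.5 h, then days 1, 2, 3, 4, 7.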

Onchocerca gutturosa [5] = experiment: Mean motility score for treated Onchocerca gutturosa involving LLCMK2 feeder cells at a concentration of 5*10e-5 M at 1.5 h; assay type: functional; summary of the method: as §2
Onchocerca gutturosa [6] = experiment: Mean motility score for treated Onchocerca gutturosa involving LLCMK2 feeder cells at a concentration of 5*10e-5 M at 2 h; assay type: functional; summary of the method: as §2
Onchocerca gutturosa [7] = experiment: Mean motility score for treated Onchocerca gutturosa involving LLCMK2 feeder cells at a concentration of 5*10e-5 M at 2.5 h; assay type: functional; summary of the method: as §2
Onchocerca gutturosa [8] = experiment: Mean motility score for treated Onchocerca gutturosa involving LLCMK2 feeder cells at a concentration of 5*10e-5 M at 24 h; assay type: functional; summary of the method: as §2
Onchocerca gutturosa [9] = experiment: Mean motility score for treated Onchocerca gutturosa involving LLCMK2 feeder cells at a concentration of 5*10e-5 M at 3.5 h; assay type: functional; summary of the method: as §2
Onchocerca gutturosa [10] = experiment: Mean motility score for treated Onchocerca gutturosa involving LLCMK2 feeder cells at a concentration of 5*10e-5 M at 4.5 h; assay type: functional; summary of the method: as §2
Onchocerca gutturosa [11] = experiment: Mean motility score for treated Onchocerca gutturosa involving LLCMK2 feeder cells at a concentration of 5*10e-5 M at 48 h; assay type: functional
Summary of the method: (§3)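 Single male O. gutturosa worms per well in Eagle's MEM with 10% heat-inactivated fetal calf serum, antibiotics and bicarbonate, over LLCMK2 feeder cells, 5% CO2 in air. Test chemical dissolved in DMSO and diluted into medium; control wells got matched DMSO not exceeding 0.016%. Motility scored 0 (immotile) to 10 (maximum control motility) every 30 min for 4.5 h, then at 1, 2, 3, 4 and 7 days.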

Onchocerca gutturosa [12] = experiment: Mean motility score for treated Onchocerca gutturosa involving LLCMK2 feeder cells at a concentration of 5*10e-5 M at 72 h; assay type: functional; summary of the method: as §3
Onchocerca gutturosa [13] = experiment: Mean motility score for treated Onchocerca gutturosa involving LLCMK2 feeder cells at a concentration of 3.05*10e-9 M at 168 h; assay type: functional; summary of the method: as §2
Onchocerca gutturosa [14] = experiment: Mean motility score for treated Onchocerca gutturosa involving LLCMK2 feeder cells at a concentration of 3.05*10e-9 M at 24 h; assay type: functional; summary of the method: as §2
Onchocerca gutturosa [15] = experiment: Mean motility score for treated Onchocerca gutturosa involving LLCMK2 feeder cells at a concentration of 3.05*10e-9 M at 3 h; assay type: functional; summary of the method: as §2
Onchocerca gutturosa [16] = experiment: Mean motility score for treated Onchocerca gutturosa involving LLCMK2 feeder cells at a concentration of 3.05*10e-9 M at 4 h; assay type: functional; summary of the method: as §2
Onchocerca gutturosa [17] = experiment: Mean motility score for treated Onchocerca gutturosa involving LLCMK2 feeder cells at a concentration of 3.05*10e-9 M at 48 h; assay type: functional; summary of the method: as §2
Onchocerca gutturosa [18] = experiment: Mean motility score for treated Onchocerca gutturosa involving LLCMK2 feeder cells at a concentration of 3.05*10e-9 M at 72 h; assay type: functional; summary of the method: as §2
Onchocerca gutturosa [19] = experiment: Mean motility score for treated Onchocerca gutturosa involving LLCMK2 feeder cells at a concentration of 3.05*10e-9 M at 96 h; assay type: functional; summary of the method: as §2
Onchocerca volvulus [20] = experiment: Mean motility score for treated Onchocerca volvulus excluding LLCMK2 feeder cells at a concentration of 5*10e-5 M at 1 h
Onchocerca volvulus [21] = experiment: Mean motility score for treated Onchocerca volvulus excluding LLCMK2 feeder cells at a concentration of 5*10e-5 M at 2 h
Onchocerca volvulus [22] = experiment: Mean motility score for treated Onchocerca volvulus excluding LLCMK2 feeder cells at a concentration of 5*10e-5 M at 24 h
Onchocerca volvulus [23] = experiment: Mean motility score for treated Onchocerca volvulus excluding LLCMK2 feeder cells at a concentration of 5*10e-5 M at 96 h
Onchocerca volvulus [24] = experiment: Mean motility score for treated Onchocerca volvulus excluding LLCMK2 feeder cells at a concentration of 5*10e-5 M at 0.5 h
Onchocerca volvulus [25] = experiment: Mean motility score for treated Onchocerca volvulus excluding LLCMK2 feeder cells at a concentration of 3.1*10e-6 M at 1 h
Onchocerca volvulus [26] = experiment: Mean motility score for treated Onchocerca volvulus excluding LLCMK2 feeder cells at a concentration of 3.1*10e-6 M at 2 h
Onchocerca volvulus [27] = experiment: Mean motility score for treated Onchocerca volvulus excluding LLCMK2 feeder cells at a concentration of 3.1*10e-6 M at 72 h
Onchocerca volvulus [28] = experiment: Mean motility score for treated Onchocerca volvulus excluding LLCMK2 feeder cells at a concentration of 3.1*10e-6 M at 96 h
Onchocerca volvulus [29] = experiment: Mean motility score for treated Onchocerca volvulus excluding LLCMK2 feeder cells at a concentration of 3.1*10e-6 M at 24 h
Onchocerca volvulus [30] = experiment: Mean motility score for treated Onchocerca volvulus excluding LLCMK2 feeder cells at a concentration of 3.1*10e-6 M at 1.5 h
Onchocerca volvulus [31] = experiment: Mean motility score for treated Onchocerca volvulus excluding LLCMK2 feeder cells at a concentration of 3.1*10e-6 M at 0.5 h

Row | Structure (SMILES) | Suppression (Acanthocheilonema viteae) [%] | Suppression (Brugia pahangi [1]) [%] | Suppression (Brugia pahangi [2]) [%] | Inhibition (Onchocerca gutturosa [3]) [%] | Motility (Onchocerca gutturosa [4]) | Motility (Onchocerca gutturosa [5]) | Motility (Onchocerca gutturosa [6]) | Motility (Onchocerca gutturosa [7]) | Motility (Onchocerca gutturosa [8]) | Motility (Onchocerca gutturosa [9]) | Motility (Onchocerca gutturosa [10]) | Motility (Onchocerca gutturosa [11]) | Motility (Onchocerca gutturosa [12]) | Motility (Onchocerca gutturosa [13]) | Motility (Onchocerca gutturosa [14]) | Motility (Onchocerca gutturosa [15]) | Motility (Onchocerca gutturosa [16]) | Motility (Onchocerca gutturosa [17]) | Motility (Onchocerca gutturosa [18]) | Motility (Onchocerca gutturosa [19]) | also measured
1 | C/C(=N\NC(=S)N1CCCCCC1)c1ccccn1 | -16 | 100 | 84 | 90.3 | 4.8 | 4.8 | 4.8 | 3.8 | 0 | 2.3 | 1.8 | 0 | 0 | 3.5 | 9.3 | 8.8 | 7.8 | 6.8 | 6 | 5.5 | Motility (Onchocerca volvulus [20]): 8.4; Motility (Onchocerca volvulus [21]): 8; Motility (Onchocerca volvulus [22]): 1.6; Motility (Onchocerca volvulus [23]): 0.3; Motility (Onchocerca volvulus [24]): 8; Motility (Onchocerca volvulus [25]): 6.6; Motility (Onchocerca volvulus [26]): 6.6; Motility (Onchocerca volvulus [27]): 1; Motility (Onchocerca volvulus [28]): 0; Motility (Onchocerca volvulus [29]): 3.4; Motility (Onchocerca volvulus [30]): 6.4; Motility (Onchocerca volvulus [31]): 6.6
2 | C/C(=N\NC(S)=Nc1ccccc1N)c1ccccn1 | 28 | 16 | 100 | 72.9 | 10 | 9.5 | 8.5 | 9.5 | 9.5 | 9.5 | 9.5 | 8.3 | 1.6 | 4.5 | 7.3 | 7.5 | 5.8 | 6.3 | 7.5 | 6.8 | Motility (Onchocerca volvulus [20]): 5; Motility (Onchocerca volvulus [21]): 6; Motility (Onchocerca volvulus [22]): 4.4; Motility (Onchocerca volvulus [23]): 0.6; Motility (Onchocerca volvulus [24]): 5; Motility (Onchocerca volvulus [25]): 5; Motility (Onchocerca volvulus [26]): 6; Motility (Onchocerca volvulus [27]): 1.2; Motility (Onchocerca volvulus [28]): 0.4; Motility (Onchocerca volvulus [29]): 1.6; Motility (Onchocerca volvulus [30]): 4.4; Motility (Onchocerca volvulus [31]): 8
